The values below come from ChEMBL document CHEMBL3596149, “Thermodynamics and kinetic studies in the binding interaction of cyclic naphthalene diimide derivatives with double stranded DNAs” (Bioorg Med Chem, 2015).

Calls of active or inactive are those of the source. The calls are words filed in the database; no cut-off is given here.

Experiment [1] has as its system Calf thymus DNA. Briefly: Binding affinity to calf thymus DNA assessed as delta(logK)/delta(log[Na+]) ratio at 0.05 to 0.125 M NaCl by UV-vis titration method. The settings on record: Bos taurus. It is filed as nucleic-acid assay. A digest of the protocol: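 Binding constants for CT-DNA were measured by UV-vis Scatchard titration in 10 mM MES pH 6.25 with 1 mM EDTA at varied NaCl. The ratio is the slope of log K plotted against −log[Na+].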

In experiment [2] the test system is Calf thymus DNA. Briefly: Binding affinity to calf thymus DNA assessed as association constant by stopped flow kinetics assay. It is filed as nucleic-acid assay. The settings on record: Bos taurus. A digest of the protocol:
(§1)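 Ligand was mixed with DNA in a stopped-flow instrument, in 10 mM MES pH 6.25 with 0.1 M NaCl and 1 mM EDTA. Ligand to DNA base-pair ratio was 1:10. Absorbance was followed at the ligand maximum (383 nm). Traces were fitted to a single exponential, and apparent rate constants were plotted against DNA concentration.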

A short description of experiment [3]: Binding affinity to poly[d(A-T)]2 DNA (unknown origin) assessed as association constant by stopped flow kinetics assay. A digest of the protocol: as §1
Experiment [4] in a line: Binding affinity to poly[d(G-C)]2 DNA (unknown origin) assessed as association constant by stopped flow kinetics assay. Put shortly: as §1
Experiment [5] relates to Calf thymus DNA. The experiment is described as follows: Binding affinity to calf thymus DNA assessed as dissociation constant by stopped flow kinetics assay. It is filed as nucleic-acid assay, Bos taurus. A digest of the protocol: (§2)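 Dissociation was SDS-driven and measured by stopped-flow. Equal volumes of 1% SDS and ligand–DNA complex (ligand:bp 1:10) were mixed rapidly. Buffer was 10 mM MES pH 6.25 with 100 mM NaCl and 1 mM EDTA. Absorbance was recorded over time, and k_d was obtained by nonlinear fitting of the trace.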

A short description of experiment [6]: Binding affinity to poly[d(A-T)]2 DNA (unknown origin) assessed as dissociation constant by stopped flow kinetics assay. Put shortly:
as §2

A short description of experiment [7]: Binding affinity to poly[d(G-C)]2 DNA (unknown origin) assessed as dissociation constant by stopped flow kinetics assay. A digest of the protocol: as §2
The test system of another experiment is Nucleic Acid. The experiment is described as follows: Induction of DNA intercalation of pUC19 DNA assessed as compound level causing DNA re-supercoiling in presence of topoisomerase-1 incubated for 1 hr at 37 degC by electrophoresis method. The class given is nucleic-acid assay. To be noted: Escherichia coli. Put shortly:
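pUC19 (0.25 µg) was preincubated with 5 U topoisomerase I for 5 min at 37°C. Reaction buffer was 35 mM Tris-HCl pH 8.0, 72 mM KCl, 5 mM MgCl2, 5 mM DTT, 5 mM spermidine and 0.1% BSA. Ligand (2.0–50 µM) was then added for 1 h at 37°C. After SDS/proteinase K treatment, extraction and ethanol precipitation, DNA was run on 1% agarose in TAE (18 V, 3.5 h) and GelStar-stained.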

The subject of experiment [8] is Calf thymus DNA. Briefly: Binding affinity to calf thymus DNA assessed as hypochromicity by UV-vis titration method. The class given is nucleic-acid assay. To be noted: Bos taurus. Put shortly:
(§3)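 Titration was the same as the UV-vis binding titration: 6.7 µM ligand, 10 mM MES pH 6.25, 100 mM NaCl, 1 mM EDTA, 25°C. Hypochromicity was calculated as H% = (A383 free − A383 bound)/A383 free × 100.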

The nature of experiment [9]: Binding affinity to poly[d(A-T)]2 DNA (unknown origin) assessed as hypochromicity by UV-vis titration method. A digest of the protocol:
as §3

A short description of experiment [10]: Binding affinity to poly[d(G-C)]2 DNA (unknown origin) assessed as hypochromicity by UV-vis titration method. A digest of the protocol:
as §3

Experiment [11] in a line: Selectivity index, ratio of binding constant K for calf thymus DNA to binding constant K for poly[d(G-C)]2 DNA (unknown origin). Put shortly:
(§4)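 The ratio uses binding constants from UV-vis Scatchard/McGhee–von Hippel titrations. Conditions were 6.7 µM ligand, 25°C, 10 mM MES pH 6.25, 100 mM NaCl, 1 mM EDTA.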

The nature of experiment [12]: Selectivity index, ratio of binding constant K for poly[d(A-T)]2 DNA (unknown origin) to binding constant K for poly[d(G-C)]2 DNA (unknown origin). Put shortly: as §4
Experiment [13] has as its system Calf thymus DNA. The experiment is described as follows: Binding affinity to calf thymus DNA assessed as change in enthalpy by thermodynamics analysis. It is filed as nucleic-acid assay. The settings on record: Bos taurus. A digest of the protocol:
(§5)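 Binding constants for CT-DNA were obtained by UV-vis titration at 20–27.5°C in 10 mM MES pH 6.25 with 0.1 M NaCl and 1 mM EDTA. ΔH and ΔS were taken from a van't Hoff plot of lnK vs 1/T. ΔG at 25°C came from the Gibbs equation.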

In experiment [14] the test system is Calf thymus DNA. Briefly: Binding affinity to calf thymus DNA assessed as change in entropy by thermodynamics analysis. The class given is nucleic-acid assay. To be noted: Bos taurus. A digest of the protocol: as §5
Experiment [15] relates to Calf thymus DNA. Briefly: Binding affinity to calf thymus DNA assessed as change in free energy at 25 degC by thermodynamics analysis. It is filed as nucleic-acid assay. The settings on record: Bos taurus. Put shortly:
as §5

Experiment [16] relates to Calf thymus DNA. The experiment is described as follows: Binding affinity to calf thymus DNA assessed as increase in positive and negative CD bands at 5 to 50 uM at 25 degC by CD spectroscopy. The class given is nucleic-acid assay. The settings on record: Bos taurus. A digest of the protocol:
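Ligand at 5–50 µM was added to 100 µM/bp CT-DNA in 10 mM MES pH 6.25 with 100 mM NaCl and 1 mM EDTA, at 25°C. CD spectra were recorded, including the induced CD region at 320–400 nm.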

Take `O=C1NCCCN2CCN(CCCN3C(=O)c4ccc5c6c(ccc(c46)C3=O)C(=O)N(CCCN3CCN(CCCNC(=O)c4ccc1cc4)CC3)C5=O)CC2`: in the experiment with Calf thymus DNA [1], the Ratio stood at 0.72. In addition, the K is 60000 M⁻¹ s⁻¹ in the experiment with Calf thymus DNA [2], 120000 M⁻¹ s⁻¹ in experiment [3] and 34000 M⁻¹ s⁻¹ in [4]. For the same molecule, the Kd with Calf thymus DNA [5] stood at 0.1 s⁻¹; in experiment [6] it was 0.15 s⁻¹; in [7], 0.003 s⁻¹. The Activity in the experiment with Nucleic Acid is 2 µM; in the experiment on Calf thymus DNA [8], 60%; in [9], 47%; in [10], 61%. Further, the Selectivity Index in experiment [11] and in experiment [12] was 9 each time. The deltaH with Calf thymus DNA [13] was determined as 32.6 kJ/mol. In the experiment with Calf thymus DNA [14], the deltaS worked out at 0.222 kJ/mol. Further, the deltaG in the experiment on Calf thymus DNA [15] is -33.5 kJ/mol.

Take `CN1CCCNC(=O)c2ccc(cc2)C(=O)NCCCN(C)CCCN2C(=O)c3ccc4c5c(ccc(c35)C2=O)C(=O)N(CCC1)C4=O`: in the experiment on Calf thymus DNA [1], the Ratio was 0.74. For the same molecule, the values for the K (in the experiment on Calf thymus DNA [2]; in experiment [3]; in experiment [4]) were 120000 M⁻¹ s⁻¹, 32000 M⁻¹ s⁻¹ and 26000 M⁻¹ s⁻¹, respectively. The Kd was 1.1 s⁻¹ in the experiment on Calf thymus DNA [5], 4.2 s⁻¹ in [6] and 1 s⁻¹ in experiment [7]. The Activity in the experiment on Nucleic Acid was 10 µM; with Calf thymus DNA [8] it was 60%; in experiment [9], 49%; in experiment [10], 61%. In addition, the outcome in the experiment with Calf thymus DNA [16] was Active. Also, in the experiment with Calf thymus DNA [13], the deltaH is 38.5 kJ/mol. Also, the deltaS in the experiment on Calf thymus DNA [14] stood at 0.226 kJ/mol. For the same molecule, the deltaG in the experiment on Calf thymus DNA [15] is -29.3 kJ/mol.

In the case of `CN(C)CCCN1C(=O)c2ccc3c4c(ccc(c24)C1=O)C(=O)N(CCCN(C)C)C3=O`, in the experiment on Calf thymus DNA [1], the Ratio was 0.83. The K stood at 120000 M⁻¹ s⁻¹ in the experiment on Calf thymus DNA [2], 260000 M⁻¹ s⁻¹ in experiment [3] and 84000 M⁻¹ s⁻¹ in [4]. Besides, the Kd in the experiment on Calf thymus DNA [5] was 1.1 s⁻¹; in experiment [6], 2.6 s⁻¹; in experiment [7], 0.3 s⁻¹. The Activity in the experiment with Calf thymus DNA [8] is 62%; in experiment [9], 60%; in experiment [10], 61%. In the experiment on Calf thymus DNA [13], the deltaH was -28 kJ/mol. Moreover, in the experiment on Calf thymus DNA [14], the deltaS worked out at 0.0126 kJ/mol. Also, the deltaG in the experiment on Calf thymus DNA [15] is -31.8 kJ/mol.
